Screening data: PubChem BioAssay, several laboratories
Sampled rows, rich in hits. Any-hit rate of the full collection: about 11%.
G6PDH CS = inhibits Leuconostoc G6PDH, flagging false hits in G6PDH-based assays; Purified L. mesenteroides G6PDH, diaphorase/resazurin coupled fluorescence, 45 min; inhibition, % at 5 µM; hit rate 0.12% among 200,000; AID 1020
Diaphorase inh = inhibits diaphorase or chemically oxidizes, flagging diaphorase assay artifacts | inhibition, % at 20 µM | hit rate 0.69% among 190,000 | diaphorase resazurin-to-resorufin fluorescence, NADH, 16 min; bacterial (C. kluyveri) enzyme, not human;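 active means primary screen inhibition at 20 µM above a set limit, cut at about 50% in these data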;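 further: plate controls were DMSO with full reaction for no effect and wells lacking NADH for full effect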
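Test system: bacterial diaphorase enzyme (C. kluyveri); Quantity: 0.14 U/mL diaphorase, enzyme working solution; Times: reaction incubation of 16 min at room temperature; Measured by: fluorescence of resorufin formed from resazurin, Ex 544/Em 590 nm; Benchmarks: positive control minus NADH, DMSO neutral control.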
Diaph act CS = counter-screen for diaphorase-based assays: diaphorase activators and chemical reducers; Diaphorase/resazurin coupled assay, resorufin fluorescence, 16 min; active compounds read high; 1 = vehicle wells, 0 = NADH-free wells; activation factor at 20 µM; hit rate 0.005% among 190,000; AID 1229;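 active means diaphorase activity raised at least twofold by the compound at 20 µM; inactive means activation factor below 2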
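Material: purified diaphorase enzyme from Clostridium kluyveri; Also added: 0.114 mM NADH and 0.1 mM resazurin, final amounts; Doses: single compound dose of 20 µM, 1% DMSO final; Times: 16 min enzyme reaction, ambient temperature; Detection: resorufin fluorescence, excitation 544 nm, emission 590 nm; Measure: increased resorufin signal from activators or reducing compounds.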
WT yeast gro inh = growth inhibition of WT yeast, mitochondrial fusion screen. hit rate 2.1% among 190,000. inhibition, % at 10 µM. mitochondrial fusion phenotypic screen, WT strain. AID 1362; in the data active means inhibition above about 58%; tested in S. cerevisiae
L major viab = reduces viability of Leishmania major promastigotes; resazurin fluorescence viability; inhibition, % at 10 µM; hit rate 9% among 200,000;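 further: promastigotes grown with compound for 44 hours at 28 °C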
* = called active by the depositor; · = no result given. Unless noted, no stated cut-off is given here; in the data, active means inhibition above about 50%; inactive means the rest.

SMILES	G6PDH CS	Diaphorase inh	Diaph act CS	WT yeast gro inh	L major viab
CCc1nnc(NC(=O)c2ccc(Cl)c(S(=O)(=O)N3CCc4ccccc4C3)c2)s1	5	-1	1	-2	52*
N#C/C(=C\C=C\c1ccccc1[N+](=O)[O-])C(=O)NC1CCCCC1	3	16	0.8	6	91*
COc1ccccc1Cn1c(SCC(N)=O)nc2c(oc3ccccc32)c1=O	-1	-9	1.1	-22	18
CC(c1ccccc1)C(Cc1nc2ccccc2[nH]1)c1nc2ccccc2[nH]1 (centres undefined)	4	19	0.8	-6	95*
COc1ccc2c(c1)nc(N)n2Cc1ccccc1	11	-10	1.1	3	64*
Cc1cc(C)c(NC(=S)NCCCSC2CCCCC2)c(C)c1	5	22	0.8	75*	57*
CCN(CCCNC(=O)COc1cc(=O)n(CC)c2ccccc12)c1ccccc1	-7	18	0.8	1	53*
CN(c1ccccc1)S(=O)(=O)c1ccc(NC(=S)Nc2ccccc2)cc1	5	9	0.9	-7	93*
O=C(NCCCN1CCOCC1)c1sc2cc([N+](=O)[O-])ccc2c1Cl	1	6	0.9	16	86*
CC(C)/C(=N/Nc1ccccc1[N+](=O)[O-])c1ccccc1	8	50*	0.5	64*	-4
O=C(COc1cccc(Cl)c1)Nc1ccc(N2CCOCC2)cc1	14	11	0.9	2	-2
O=S(Cc1ccccc1)CC(O)(c1ccccc1)c1ccccc1 (centres undefined)	9	19	0.8	5	-6
Cc1ccc(N/N=C(\Cc2nc3ccccc3[nH]2)c2ccccc2)cc1	-15	7	0.9	17	88*
CC(OC(=O)C1=Cc2ccccc2OC1)C(=O)NC(C)(C)C (centres undefined)	9	-1	1	7	10
O=C(NCCc1ccccn1)C1CCN(S(=O)(=O)c2ccc3ccccc3c2)CC1	5	-16	1.2	4	23
COc1ccc2[nH]c3ccccc3c2c1	9	8	0.9	-12	7
CCOc1ccc(C2CC(c3cccc(OC)c3OC)n3nnnc3N2)cc1Cl (centres undefined)	0	23	0.8	8	12
COc1cc(OC)cc(C(=O)N(CCCN2C(=O)c3cccc4cccc(c34)C2=O)c2cccc(OC)c2)c1	-20	53*	0.5	-5	44
COc1ccc(/C=C/CN2CCN(CCc3ccccc3)C(CCO)C2)cc1 (centres undefined)	11	5	0.9	30	90*
O=C(/C=C/c1cccc([N+](=O)[O-])c1)N1CCN(Cc2ccc3c(c2)OCO3)CC1	4	7	0.9	4	30
CCN(CC)CCOC(=O)c1ccc(NC(=O)C2(c3ccccc3)CCCC2)cc1	0	2	1	-2	70*
COc1cccc([C@@H]2Oc3ccc(OC)cc3C(=O)[C@H]2O)c1	10	8	0.9	2	14
CS(=O)(=O)c1ccc(C(=O)OCc2nnc(-c3ccc(Cl)cc3)o2)cc1[N+](=O)[O-]	-8	2	1	20	-13
CC1CN(CCCCOc2ccc3ccccc3c2)CC(C)O1 (centres undefined)	10	21	0.8	20	90*
O=C(CSc1ccccc1)Nc1ccc(S(=O)(=O)Nc2ncccn2)cc1	7	-4	1	-2	-8
SMILES	G6PDH CS	Diaphorase inh	Diaph act CS	WT yeast gro inh	L major viab
CCc1ccc(NC(=O)CSc2nc3ccccc3c(=O)n2CCCN2CCC(C)CC2)cc1	7	-11	1.1	79*	77*
COc1cc(SC)ccc1C(=O)Nc1ccc2c(c1)CCN2S(C)(=O)=O	0	12	0.9	9	-2
COCCn1nnnc1CN(CCc1ccc(OC)c(OC)c1)Cc1cc2ccc(C)cc2[nH]c1=O	4	20	0.8	16	97*
CN(C)S(=O)(=O)c1ccc(C(=O)NNc2nc(-c3ccccc3)c3cc(Br)ccc3n2)cc1	-1	18	0.8	-19	71*
O=C1C2C3C=CC(C4CC34)C2C(=O)N1Cc1ccccc1 (centres undefined)	-4	-7	1.1	-12	-5
CCOc1cc(N2CCOCC2)c(OCC)cc1NC(=O)COC(=O)CCc1c[nH]c2ccccc12	-47	20	0.8	1	-1
CCCCN1CNC(=S)N(c2ccccc2OCC)C1	20	9	0.9	-14	-8
CCC(c1nnnn1CCOC)N1CCN(c2nc3ccccc3s2)CC1 (centres undefined)	2	·	·	11	4
O=C(COc1ccc(/C=N/NC(=O)C(=O)N2CCCCCC2)cc1)Nc1ccccc1Cl	0	6	0.9	-2	-3
Oc1c(Cl)cc(Cl)cc1/C=C/c1ccc2cccc(O)c2n1	0	0	1	51	46
CC(=O)Nc1ccc(S(=O)(=O)Nc2nc3ccccc3nc2N2CCCC2)cc1	-3	50*	0.5	28	-2
CCCCOc1ccc(C(=O)N/C(=C\c2ccc(OC)cc2)C(=O)OCc2ccco2)cc1	2	21	0.8	22	96*
O=C(NC(=S)NCCCN1CCOCC1)c1ccc(Br)cc1	7	-1	1	26	86*
CC1CN(CCCOc2ccc([N+](=O)[O-])cc2)CC(C)O1 (centres undefined)	5	-5	1	-15	91*
Cc1cc(C)c(CSc2ncnc3nc[nH]c23)c(C)c1	0	·	·	69*	-3
Cc1cccc(N/C(N)=N/c2nc(C(F)(F)F)cc(=O)[nH]2)c1C	6	-4	1	1	35
COc1ccc(C2CC(c3ccccc3)=NN2C(=O)COC(=O)C2CC2)cc1 (centres undefined)	12	0	1	13	4
Cc1c(Cl)ccc2c(C(=O)NCCN3CCCCC3)cc(-c3ccccn3)nc12	7	-22	1.2	94*	79*
Cc1cc(C)n(C(=O)/C(C#N)=N/Nc2cc(Cl)cc(Cl)c2)n1	-2	12	0.9	85*	-5
COc1ccccc1/C=C/C(=O)c1cc(Br)ccc1OC(=O)c1ccco1	·	·	·	·	60*
Cc1ccc2nc(NC(=O)C3CCN(S(=O)(=O)c4cccs4)CC3)sc2c1	2	18	0.8	17	52*
COCc1ccc(CN2CCCC(CO)(Cc3ccccc3C)C2)o1 (centres undefined)	6	18	0.8	13	14
Cc1nn(-c2ccccc2)c(C)c1/C=N/NC(=O)CSc1nnc(SCc2cccc3ccccc23)s1	2	19	0.8	6	97*
CC(=O)c1ccc(NC(=O)CSc2ccsc2[N+](=O)[O-])cc1	-9	23	0.8	-10	-2
COc1ccc(NC(=O)Nc2cc(C)ccc2OC(F)F)c(OC)c1	-5	12	0.9	8	67*
NNc1nc(-c2ccccc2)cs1	-4	14	0.9	13	90*
OCCN1CCN(Cc2cc(Br)cc(Br)c2O)CC1	10	4	1	12	8
